# Source: PubChem BioAssay (several laboratories)
# Shown are actives, neighbours in structure and some others; about 2.5% of the full set was active somewhere.
# PHOSPHO1 block: PHOSPHO1 (human) inhibition. Q8TCT1. recombinant PHOSPHO1, absorbance phosphatase assay. inhibition, % at 13.3 µM. 1.1% of 290,000 active. AID 1565; in the data active = inhibition above about 60%
# PfG6PD inh: PfG6PD (Plasmodium falciparum) enzyme inhibition | 0.78% of 350,000 active | PfGluPho enzyme, NADPH resazurin-diaphorase fluorescence | inhibition, % at 20 µM;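 active = inhibition reaching at least a set limit at 20 µM in the primary screen, cut at about 59% in these data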;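 note: 0% = DMSO wells with substrate and 100% = DMSO wells lacking glucose-6-phosphate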
# EP2 antag: EP2 receptor (human) inhibition | P43116 | C6 glioma cells expressing human EP2, cAMP TR-FRET; cells stimulated with saturating PGE2 | inhibition, % at 25 µM | 0.52% of 260,000 active;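 active = percent inhibition above 40 after rounding to a whole number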;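 note: rat C6 glioma host cells with rolipram phosphodiesterase inhibitor present; the protocol text gives 20 µM as final concentration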
# HKDC1 inh: inhibitors of human hexokinase HKDC1 | recombinant HKDC1, G6PDH/diaphorase resazurin coupled fluorescence | inhibition, % at 20 µM | 0.16% of 340,000 active | AID 493160;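 active = inhibition above about 35% when tested at 20 µM, limit read from the data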;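 note: plate controls were DMSO wells with enzyme for no effect and DMSO wells lacking enzyme for full effect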
#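 Assay system: in-house recombinant HK5 (HKDC1) enzyme. Input: HKDC1 at 5 µg/mL. Medium: Tris pH 8.0 buffer with MgCl2, Tween-20, BSA, BME. Dosing: single 20 µM dose. Schedule: 90 min reaction incubation at room temperature, dark. Signal: resazurin-to-resorufin fluorescence via G6PDH and diaphorase coupling, 525/613 nm. Controls: DMSO-enzyme wells negative, buffer-substituted wells positive.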
# EP2 modulator: EP2 receptor (human) modulation; EP2-expressing cells, cAMP HTRF FRET, PGE2 co-stimulation; induction, % at 25 µM; P43116; 0.83% of 260,000 active; AID 940;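 active = compounds whose cAMP rise, as percent of the full-agonist control response, exceeds 60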;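 note: rat C6 glioma line stably carrying human EP2 under a CMV promoter; the protocol text gives 20 µM as final concentration; 100% = response of wells given 1 µM PGE2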
# TbHK1 inh: blocks Trypanosoma brucei hexokinase 1 activity; recombinant TbHK1, G6PDH-coupled NADH A340; 0.11% of 220,000 active; inhibition, % at 10 µM; AID 1430;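 active = inhibition of 50% or more in the single-dose primary screen; inactive = inhibition below 50%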
# The depositor's hits bear a star; nt = no result given; ! = not confirmed by another sample.
SMILES,PHOSPHO1 block,PfG6PD inh,EP2 antag,HKDC1 inh,EP2 modulator,TbHK1 inh
Cc1onc(-c2ccccc2Cl)c1C(=O)Nc1sc2c(c1C(N)=O)CCC(C)C2 (stereo not drawn),-7,-12,nt,4,62*,-15
Clc1ccc(N=c2ssnc2Cl)cc1,89*,-9,110*,-37,-68,4
CC(C)c1nc2c(c(=O)c3ccccc3n2C)c(=O)n1-c1ccc(F)cc1,-10,9,1,13,10,-8
COc1ccc(N2C(=O)CC(N(CCc3ccccc3)C(=O)/C=C/C(=O)O)C2=O)cc1 (stereo not drawn),64*,8,3,-7,-15,13
Cc1ccnc(NS(=O)(=O)c2ccc(-c3ccccc3)cc2)c1,nt,nt,7,nt,-57,nt
CC1CCN(CC(=O)Nc2ccccc2-c2ccccc2)CC1,-22,-10,5,8,65*!,7
O=c1[nH]n2c(=O)c3c([nH]c2c1N=Nc1cccc(Cl)c1)CCC3,7,-5,11,12,-21,3
Cc1sc2ncnc(SCC#N)c2c1C,40,23,23,-6,49,2
COc1ccccc1N1CCN(Cc2cc(Br)c(O)c3ncccc23)CC1,78*,-4,10,-27,-4,-5
S=C(NCCCN1CCOCC1)NC1CCCC1,48,14,93*,-6,3,9
CCOc1ccc(NC(=O)CSc2nnnn2-c2ccc(OC)cc2)cc1,nt,nt,12,nt,-4,nt
CCCn1c(=O)c(C(=O)Nc2ncccc2O)c(O)c2ccccc21,-18,-23,nt,12,nt,nt
Cc1ccc(S(=O)(=O)N2CCNCC2)c(C)c1,nt,nt,9,nt,-14,nt
O=C1NCCCc2c1oc1ccc(O)cc21,23,0,4,-4,3,-8
Oc1ccc2ccccc2c1/C=N/n1cnnc1,-8,4,7,24,23,-22
CCOC(=O)c1cc(C#N)c(SCC(N)=O)[nH]c1=O,13,19,7,-2,-2,-40
C=C(C)C1Cc2c(C)nn(-c3ccccc3)c2C1 (stereo not drawn),-6,-6,11,0,61*,-4
COc1ccc(NC(=O)CN2C(=O)COc3ccc(S(=O)(=O)N4CCCCCC4)cc32)cc1,64*,-19,nt,-3,nt,nt
CCn1c(Cn2nnc(-c3ccccc3)n2)nnc1SCC(=O)Nc1ccc(N(C)C)cc1,78*,1,8,-4,16,-1
COc1ccc(OC)c(NC(=O)CSc2ncccn2)c1,76*,-8,7,4,21,2
O=C(c1ccccc1)N1CCN(CC(O)Cn2ccc3ccccc32)CC1 (stereo not drawn),66*,-1,6,-3,-6,-2
CCCC(c1nnnn1Cc1ccccc1)N(Cc1cc2cc(C)c(C)cc2[nH]c1=O)C1CCCC1 (stereo not drawn),nt,nt,13,nt,33,nt
CCCn1c(SCC(=O)Nc2ccc(F)cc2)nnc1-c1ccco1,nt,nt,12,nt,-8,nt
CC1c2ccsc2CCN1Cc1cccc(Oc2ncccn2)c1 (stereo not drawn),nt,nt,7,nt,-2,nt
O=C(c1cc2sc3ccccc3c2s1)N1CCCCC1,nt,nt,10,nt,-80,nt
SMILES,PHOSPHO1 block,PfG6PD inh,EP2 antag,HKDC1 inh,EP2 modulator,TbHK1 inh
CCOc1cccc(N)c1,nt,14,nt,7,nt,nt
CCOc1ccc(C(=O)Nc2ccc(N3CCN(C(=O)CC)CC3)cc2)cc1,nt,nt,11,nt,13,nt
CCCCC1C(=O)CC[C@H]2[C@@H]1CC(=O)[C@@H]2C/C=C\CCCC(=O)O (stereo partly drawn),4,-29,14,1,80*,13
COCCNC(=O)CN1CCC(NC(C)=O)CC1,nt,nt,7,nt,7,nt
Cc1ccc(N(Cc2ccc([N+](=O)[O-])cc2)C(=O)c2ccco2)cc1C,8,-6,5,-3,63*,5
Cc1cccc(C(C)C)c1NC(=O)COC(=O)CCN1C(=O)C2CC=CCC2C1=O (stereo not drawn),70*,-12,nt,5,nt,nt
Cc1cccc(Cl)c1NC[C@H](O)CN1CCN(C)CC1,nt,nt,47*,nt,13,nt
Cc1cc(C(=O)NN)c(C)o1,61*,-12,7,-2,18,0
